# Sampled rows, rich in hits. Any-hit rate of the full collection: about 4.6%.
# TAAR1 antag = antagonists of human TAAR1; Q96RJ0; CHO RD-HGA16 TAAR1, Fluo-8 calcium fluorescence, antagonist; inhibition, % at 3 µM; actives 1.5% (n = 360,000);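 active means inhibition above a per-plate cutoff, the mean inhibition of test compounds on that plate plus 3 SD, cut at about 49% in these data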;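 further: 0% = DMSO plus EC80 beta-PEA response and 100% = DMSO alone without agonist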
#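 Test system: RD-HGA16 CHO cells with stable hTAAR1 and Gα16 / Probe or stimulus: EC80 β-phenethylamine stimulus / Times: seeding 17-24 h prior, 75-min 37 °C, 30-min RT dye loading / Detection: Fluo-8 calcium-sensitive fluorescence / Read-out basis: % inhibition scaled between DMSO and EC80 PEA controls / Repeats: singlicate, one well per test compound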
# CHO parental Ca = counter-screen for OX1R antagonists: effect in parental CHO cells. parental CHO-K1, ATP-induced calcium, Fluo-8 fluorescence. inhibition, % at 5.6 µM. actives 0.63% (n = 330,000). AID 463079;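 active means inhibition above that plate's mean sample inhibition plus 3 SD, cut at about 26% in these data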;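 further: 0% = ATP-challenged DMSO wells and 100% = DMSO wells without ATP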
#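 Test system: untransfected parental CHO cell line; also added: ATP stimulus; dosing: 5.6 µM, single dose; signal: calcium-sensitive Fluo-8 fluorescence; measure: percent inhibition of ATP-evoked calcium rise, normalized to controls; benchmarks: low control ATP plus DMSO, high control DMSO only; replication: one well per compound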
# OX1R antag-1 = antagonists of human orexin 1 receptor (OX1R); O43613; OX1R-expressing cells, FRET antagonist read-out; inhibition, % at 6.6 µM; actives 1.8% (n = 330,000); in the data active means inhibition mostly above about 38%, no sharp cut-off; inactive means mostly below about 40%;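 further: 0% = agonist challenge alone and 100% = reference antagonist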
# OX1R antag-2 = blocks the human orexin 1 receptor; CHO/OX1R cells, Fluo-8 calcium fluorescence, orexin A; inhibition, % at 5 µM; actives 0.43% (n = 330,000); AID 434989;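 active means inhibition above its plate's threshold, mean inhibition of all tested compounds on the plate plus 3 SD, cut at about 37% in these data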;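 further: 0% = orexin A challenge wells and 100% = SB-334867-A antagonist wells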
# TAAR1 agonist = agonists of human TAAR1; Q96RJ0; CHO RD-HGA16 TAAR1, Fluo-8 calcium fluorescence; vehicle wells 0%, saturating PEA agonist 100%; activation, % at 3 µM; actives 0.99% (n = 360,000); AID 624467;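 active means activation above the mean activation of all test compounds in the run plus 3 SD, cut at about 38% in these data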
#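 System: CHO-derived RD-HGA16 cells with stable Gα16 and human TAAR1 / Times: 17-24 h plating, Fluo-8 75 min 37 °C, 30 min RT / Technique: calcium-sensitive Fluo-8 signal, excitation 470-495, emission 515-575 nm / Measure: % activation relative to PEA EC100 response / Benchmarks: DMSO and PEA EC100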
# GPR7 antagonist = human neuropeptides B/W receptor 1 antagonism | P48145 | GPR7-expressing cells, fluorescence antagonist assay | inhibition, % at 4.4 µM | actives 1.1% (n = 290,000) | AID 1861; in the data active means inhibition above about 16%, passing the limit was not always enough;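 further: cells stimulated with the agonist NPW; 0% = agonist with vehicle and 100% = vehicle without agonist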
# Target sequence (P48145 whole entry, looked up): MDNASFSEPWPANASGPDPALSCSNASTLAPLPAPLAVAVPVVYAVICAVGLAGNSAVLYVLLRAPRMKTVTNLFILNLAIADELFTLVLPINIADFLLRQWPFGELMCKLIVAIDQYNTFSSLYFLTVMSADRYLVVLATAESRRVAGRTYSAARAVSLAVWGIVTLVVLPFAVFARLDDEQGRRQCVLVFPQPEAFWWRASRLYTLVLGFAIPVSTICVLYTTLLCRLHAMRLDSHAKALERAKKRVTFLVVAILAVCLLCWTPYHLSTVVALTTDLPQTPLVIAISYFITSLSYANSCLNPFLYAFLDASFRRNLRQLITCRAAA
# TAAR1 ag conf = human TAAR1 agonism, confirmed. shares compounds with TAAR1 agonist. CHO RD-HGA16 TAAR1, Fluo-8 calcium fluorescence; scaled: DMSO 0%, maximal phenethylamine 100%. activation, % at 3 µM. actives 82% (n = 2,400). AID 651783;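 active means activation above a cutoff set at the run's mean compound activation plus 3 SD, cut at about 39% in these data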
# Ga16 ag counter = counter-screen for TAAR1 agonists: nonselective agonists in parental cells; AID 651787; activation, % at 3 µM; CHO-Ga16 parental, Fluo-8 calcium fluorescence; normalized to maximal ATP response, DMSO zero; actives 50% (n = 2,400); shares compounds with TAAR1 agonist;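 active means activation above the run cutoff, the mean activation over all tested wells plus 3 SD, cut at about 12% in these data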;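 further: 0% = DMSO wells and 100% = maximal ATP response on the peak over basal ratio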
# TAAR1 desensitize = counter-screen for human TAAR1 agonists: agonists that desensitize TAAR1; inhibition, % at 3 µM; AID 651951; CHO RD-HGA16 hTAAR1, Fluo-8 calcium, beta-PEA response inhibition; shares compounds with TAAR1 agonist; actives 46% (n = 2,400);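 active means inhibition above the run cutoff, the mean inhibition of all test compounds plus 3 SD, cut at about 49% in these data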;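 further: beta-PEA stimulus applied at its EC80; loss of beta-PEA calcium signal after compound pretreatment read as receptor desensitization; 0% = DMSO with beta-PEA at EC80 and 100% = DMSO alone without agonist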
# Ga16 nonsel ant = nonselective Ga16 antagonist in TAAR1 agonist counter-screen. CHO-Ga16 ATP-induced calcium, Fluo-8 fluorescence. inhibition, % at 3 µM. shares compounds with TAAR1 agonist. actives 39% (n = 2,400). AID 651952;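 active means inhibition above the plate's mean compound inhibition plus 3 SD, computed per plate, cut at about 22% in these data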;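 further: 0% = EC80 ATP with DMSO and 100% = DMSO wells without ATP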
# The depositor's hits bear a star; . = not tested or not shown.
SMILES,TAAR1 antag,CHO parental Ca,OX1R antag-1,OX1R antag-2,TAAR1 agonist,GPR7 antagonist,TAAR1 ag conf,Ga16 ag counter,TAAR1 desensitize,Ga16 nonsel ant
O=C(Nc1ccccc1)OCCCCOC(=O)Nc1ccccc1,34.5,.,.,.,53.8*,.,15.3,13.8*,12.0,10.4
O=[N+]([O-])c1ccc(/C=C/C2=NN(c3ccccc3)C(c3ccco3)C2)cc1 (stereo not drawn),74.7*,68.8*,15.2,79.9*,79.6*,11.9,128.4*,198.2*,89.7*,94.5*
CC(C)C[C@H]1CN=C(Nc2ccccc2)N1CC1CCCCCC1,10.9,-6.4,15.5,-18.6,48.9*,.,28.8,16.0*,19.3,22.1*
CCCCCCCCN1C(=O)[C@H](CC(=O)NCCc2ccccc2OC)C[C@@]2(C(=O)OC)CCCCC=C12,-7.1,.,.,.,50.8*,.,80.5*,1.3,65.0*,12.6
COc1ccc(NC(=O)N(C)C[C@H]2OCc3cnnn3CCCC(=O)N([C@H](C)CO)C[C@@H]2C)c(OC)c1,7.0,.,.,.,-0.1,.,.,.,.,.
O=C(Nc1ccc(N2CCOCC2)cc1)Nc1ccc(Cl)c(Cl)c1,90.3*,51.4*,18.6,44.9*,65.5*,-6.8,40.2*,29.8*,89.2*,62.3*
O=C(Nc1ccccc1)Nc1ccc2c(c1)CCC2,-6.8,.,.,.,1.6,-1.6,.,.,.,.
CCC(=O)N(CC)c1nc(-c2cc(OC)ccc2OC)cs1,43.0,-17.9,14.9,-27.4,50.3*,-16.3,44.7*,35.5*,39.5,26.5*
COc1ccccc1CNC(=O)COC(=O)c1ccc(-n2cnnn2)cc1,-6.0,-26.1,2.5,-0.4,1.3,.,.,.,.,.
CCOC(=O)c1sc2c(c1C)C(c1cccs1)C1=C(CCCC1=O)N2 (stereo not drawn),45.1,-10.3,22.2,21.4,68.3*,4.2,45.8*,15.9*,25.1,14.5
COc1ccc(CCNC(=O)COC(=O)c2ccc(Br)o2)cc1,8.6,-1.4,18.5,-7.7,1.8,-1.4,.,.,.,.
NC(Cc1ccc(C(F)(F)F)cc1)c1csc(Nc2ncccn2)n1 (stereo not drawn),8.5,.,.,.,18.8,.,.,.,.,.
Cc1cc(NC(=O)CCCSc2nc(-c3ccco3)cc(C(F)(F)F)n2)no1,-5.1,-13.4,14.3,-20.8,4.7,-8.2,.,.,.,.
CCCCOCC1CN(CCCC)S(=O)(=O)c2c(Oc3ccc(SC)c(C)c3)cccc2O1 (stereo not drawn),-18.1,.,.,.,0.3,.,.,.,.,.
CCCCCCCCN1C(=O)[C@@H](CC(=O)N2CCN(C(=O)C3CC3)CC2)C[C@@]2(C(=O)OC)C1=C[C@H](C(C)(C)C)O[C@@H]2C,-24.7,.,.,.,-2.6,.,.,.,.,.
CCCn1c(CN2CCN(C(=O)c3ccco3)CC2)nc2cc(S(=O)(=O)N(C)C)ccc21,6.6,.,.,.,3.9,.,.,.,.,.
Oc1c(C=Nc2cccc3cccnc23)sc2ccccc12,93.6*,49.0*,43.5,99.0*,129.5*,-8.9,38.9*,68.9*,57.9*,68.8*
CCC1(c2ccc(F)cc2)NC(=O)N(CC(=O)c2cc(C)n(C3CC3)c2C)C1=O (stereo not drawn),58.1*,-2.0,-2.5,7.0,103.4*,.,97.7*,50.8*,52.2*,32.5*
Cc1nn(CC(=O)N2CCN(S(=O)(=O)c3ccccc3)CC2)c(C)c1[N+](=O)[O-],-15.9,-8.7,-0.1,-21.3,-1.5,.,.,.,.,.
COc1ccc(CCNC(=O)c2noc(C(C)C)c2[N+](=O)[O-])cc1OC,8.8,-5.3,1.6,-11.8,0.2,2.4,.,.,.,.
O=C(Nc1ccccc1)Nc1ccncc1,53.0*,1.5,8.4,0.7,81.8*,-6.3,97.0*,6.1,86.3*,7.9

# Assay outcomes as filed in PubChem BioAssay.
